In ChEMBL document CHEMBL2062417, “Biotinylated quercetin as an intrinsic photoaffinity proteomics probe for the identification of quercetin target proteins” (Bioorg Med Chem, 2011):
Activity calls are given as the source filed them. The rule behind the calls is not given here.

Legend:
[1] = target: Casein kinase II subunit beta (Homo sapiens) (UniProt P67870); experiment: Binding affinity to CK2beta at 150 uM followed by UV irradiation for 30 mins with Wood's glass filtered medium pressure mercury arc light by SDS-PAGE based pull down assay
Outline: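 CK2 (17.5–70 nM) was mixed with 150 μM BioQ in 400 μL 10 mM PBS pH 7.2 with protease inhibitors, with or without 10 mM MgCl2 and 2 μM ATP. Samples were irradiated 30 min on ice (320–400 nm, peak 365 nm) or left unirradiated. Capture was on streptavidin agarose for 1 h, with washes in lysis buffer or 2% SDS Tris buffer, then boiling, SDS-PAGE and silver staining.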

Casein kinase II = Casein kinase II (Homo sapiens, UniProt P19784+P67870+P68400); experiment: Inhibition of CK2 using RRRADDSDDDDD as substrate after 30 mins by PKLight assay; format: protein-complex assay
Jurkat [2] = experiment: Binding affinity to quercetin binding protein in human Jurkat cells at 150 uM followed by UV irradiation for 30 mins with Wood's glass filtered medium pressure mercury arc light after cell lysis by SDS-PAGE based pull down assay
Outline: (§1)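 Jurkat cells were grown in RPMI with 10% FBS (about 15×10^6 cells) and treated 2 h with 150 μM BioQ in 3% aqueous DMSO. They were heat-shocked at 43 °C for 30 min, recovered 1 h at 37 °C, and UV-irradiated (320–400 nm, peak 365 nm, 30 min, 4 °C) before or after sonication lysis. Streptavidin-agarose capture ran 1 h. Beads were washed ≥3× with lysis buffer or 2% SDS Tris pH 7.4, boiled, run on 12% SDS-PAGE and silver-stained.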

Jurkat [3] = experiment: Binding affinity to quercetin binding protein in human Jurkat cells at 150 uM followed by UV irradiation for 30 mins with Wood's glass filtered medium pressure mercury arc light before cell lysis measured after denaturing wash by SDS-PAGE based pull down assay; outline: as §1
Jurkat [4] = experiment: Binding affinity to quercetin binding protein in human Jurkat cells at 150 uM followed by UV irradiation for 30 mins with Wood's glass filtered medium pressure mercury arc light after cell lysis measured after denaturing wash by Western blotting based pull down assay in presence of heat shock
Outline: (§2)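 Streptavidin pull-downs from heat-shocked, BioQ-treated (150 μM), UV-irradiated Jurkat cells received a 2% SDS wash. Proteins were transferred from SDS gels to nitrocellulose and blocked overnight in 3% BSA at 4 °C. Blots were probed 1 h with HRP-conjugated anti-biotin antibody and developed with 4-chloro-1-naphthol/0.01% H2O2, with no-UV and no-probe controls.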

Jurkat [5] = experiment: Binding affinity to quercetin binding protein in human Jurkat cells at 150 uM followed by UV irradiation for 30 mins with Wood's glass filtered medium pressure mercury arc light before cell lysis measured after denaturing wash by Western blotting based pull down assay in presence of heat shock; outline: as §2
[6] = target: RuvB-like 2 (Homo sapiens) (UniProt Q9Y230); experiment: Binding affinity to RUVBL2 in human Jurkat cells at 150 uM followed by UV irradiation for 30 mins with Wood's glass filtered medium pressure mercury arc light after cell lysis measured after denaturing wash by SDS-PAGE based pull down assay; outline: as §1
[7] = target: ATP synthase F(1) complex subunit alpha, mitochondrial (Homo sapiens) (UniProt P25705); experiment: Binding affinity to ATP5A1 in human Jurkat cells at 150 uM followed by UV irradiation for 30 mins with Wood's glass filtered medium pressure mercury arc light after cell lysis measured after denaturing wash by SDS-PAGE based pull down assay; outline: as §1
[8] = target: RuvB-like 2 (Homo sapiens) (UniProt Q9Y230); experiment: Binding affinity to RUVBL2 in human Jurkat cells at 150 uM followed by UV irradiation for 30 mins with Wood's glass filtered medium pressure mercury arc light prior to cell lysis measured after denaturing wash by SDS-PAGE based pull down assay; outline: as §1
[9] = target: ATP synthase F(1) complex subunit alpha, mitochondrial (Homo sapiens) (UniProt P25705); experiment: Binding affinity to ATP5A1 in human Jurkat cells at 150 uM followed by UV irradiation for 30 mins with Wood's glass filtered medium pressure mercury arc light prior to cell lysis measured after denaturing wash by SDS-PAGE based pull down assay; outline: as §1
[10] = target: Actin, cytoplasmic 1 (Homo sapiens) (UniProt P60709); experiment: Binding affinity to ACTB in human Jurkat cells at 150 uM followed by UV irradiation for 30 mins with Wood's glass filtered medium pressure mercury arc light prior to cell lysis measured after denaturing wash by SDS-PAGE based pull down assay; outline: as §1
[11] = target: Actin, cytoplasmic 1 (Homo sapiens) (UniProt P60709); experiment: Binding affinity to ACTB in human Jurkat cells at 150 uM followed by UV irradiation for 30 mins with Wood's glass filtered medium pressure mercury arc light prior to cell lysis measured after denaturing wash by LC-MS/MS based pull down assay
Outline: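 Silver-stained bands from cells irradiated before lysis were excised, destained, reduced with 10 mM DTT, alkylated with 50 mM iodoacetamide and digested with trypsin overnight. Peptides were extracted in 1% TFA/50% acetonitrile. Nano-C18 LC used a 2–50% acetonitrile gradient with 0.1% formic acid over 50 min at 260 nL/min, followed by MS/MS identification.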

Chain of RuvB-like 2 (Homo sapiens) (Q9Y230 whole entry): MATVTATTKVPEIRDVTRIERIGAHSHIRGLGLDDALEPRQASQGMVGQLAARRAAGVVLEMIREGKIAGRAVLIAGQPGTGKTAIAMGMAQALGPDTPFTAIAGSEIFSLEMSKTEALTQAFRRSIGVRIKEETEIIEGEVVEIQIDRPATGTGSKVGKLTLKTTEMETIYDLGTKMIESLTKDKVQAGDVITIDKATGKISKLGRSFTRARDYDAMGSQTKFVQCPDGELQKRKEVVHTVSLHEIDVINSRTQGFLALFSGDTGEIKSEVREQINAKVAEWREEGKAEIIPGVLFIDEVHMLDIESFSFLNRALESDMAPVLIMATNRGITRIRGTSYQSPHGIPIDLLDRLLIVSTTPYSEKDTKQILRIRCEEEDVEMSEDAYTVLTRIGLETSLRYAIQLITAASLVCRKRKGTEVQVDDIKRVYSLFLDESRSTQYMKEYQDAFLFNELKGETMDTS
Chain of ATP synthase F(1) complex subunit alpha, mitochondrial (Homo sapiens) (P25705 whole entry, one chain of several): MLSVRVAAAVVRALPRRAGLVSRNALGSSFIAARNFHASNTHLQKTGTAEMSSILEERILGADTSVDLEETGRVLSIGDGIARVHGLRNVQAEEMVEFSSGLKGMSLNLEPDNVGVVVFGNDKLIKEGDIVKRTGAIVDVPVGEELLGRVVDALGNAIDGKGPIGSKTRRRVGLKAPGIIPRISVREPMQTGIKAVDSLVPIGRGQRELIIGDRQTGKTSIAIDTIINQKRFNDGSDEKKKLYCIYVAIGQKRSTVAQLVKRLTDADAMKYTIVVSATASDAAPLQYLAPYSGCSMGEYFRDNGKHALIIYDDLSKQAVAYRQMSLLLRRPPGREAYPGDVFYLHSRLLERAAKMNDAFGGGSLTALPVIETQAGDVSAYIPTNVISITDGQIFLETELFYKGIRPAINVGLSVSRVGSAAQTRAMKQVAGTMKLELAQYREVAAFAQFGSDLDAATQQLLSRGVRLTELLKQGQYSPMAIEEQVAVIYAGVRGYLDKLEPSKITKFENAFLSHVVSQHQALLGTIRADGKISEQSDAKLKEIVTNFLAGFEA
Chain of Casein kinase II (P67870 whole entry): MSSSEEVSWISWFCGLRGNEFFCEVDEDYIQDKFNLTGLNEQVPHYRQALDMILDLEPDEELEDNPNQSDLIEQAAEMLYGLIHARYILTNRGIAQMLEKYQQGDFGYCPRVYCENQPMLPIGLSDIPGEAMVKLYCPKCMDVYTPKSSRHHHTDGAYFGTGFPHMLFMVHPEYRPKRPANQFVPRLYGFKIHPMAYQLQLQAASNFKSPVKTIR
Chain of Casein kinase II (P68400 whole entry): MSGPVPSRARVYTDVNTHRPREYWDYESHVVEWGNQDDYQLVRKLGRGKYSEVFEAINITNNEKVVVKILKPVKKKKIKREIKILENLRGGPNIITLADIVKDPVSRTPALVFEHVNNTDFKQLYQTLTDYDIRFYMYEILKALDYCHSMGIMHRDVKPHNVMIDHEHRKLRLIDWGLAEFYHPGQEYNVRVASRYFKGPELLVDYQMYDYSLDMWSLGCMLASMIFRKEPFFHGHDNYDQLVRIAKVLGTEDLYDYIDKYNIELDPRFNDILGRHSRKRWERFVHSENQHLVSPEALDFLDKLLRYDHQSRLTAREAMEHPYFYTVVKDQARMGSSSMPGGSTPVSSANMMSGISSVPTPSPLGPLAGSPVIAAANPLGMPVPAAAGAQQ
Chain of Casein kinase II (P19784 whole entry): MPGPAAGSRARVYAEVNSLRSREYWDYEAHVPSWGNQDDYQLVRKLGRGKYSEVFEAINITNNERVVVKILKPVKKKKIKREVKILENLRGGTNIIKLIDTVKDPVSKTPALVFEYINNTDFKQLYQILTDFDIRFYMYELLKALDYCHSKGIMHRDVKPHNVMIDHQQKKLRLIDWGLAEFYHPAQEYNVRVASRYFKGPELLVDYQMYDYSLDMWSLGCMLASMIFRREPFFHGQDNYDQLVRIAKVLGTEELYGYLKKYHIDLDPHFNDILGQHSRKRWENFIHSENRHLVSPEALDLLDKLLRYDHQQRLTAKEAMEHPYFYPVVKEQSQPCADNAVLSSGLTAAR
Chain of Casein kinase II subunit beta (Homo sapiens) (P67870 whole entry): as the sequence (P67870 whole entry) above

- Activity [1]: Active
- IC50 (Casein kinase II): 3.2 µM
- Activity [6]: Active
- Activity [7]: Active
- Activity [8]: Active
- Activity [9]: Active
- Activity [10]: Active
- Activity [11]: Active
SMILES: O=C(CCCC[C@@H]1SC[C@@H]2NC(=O)N[C@@H]21)NCCOCCOCCNC(=O)COc1cc(O)c2c(=O)c(O)c(-c3ccc(O)c(O)c3)oc2c1
- Activity (Jurkat [2]): Active
- Activity (Jurkat [3]): Active
- Activity (Jurkat [4]): Active
- Activity (Jurkat [5]): Active
